The results in this text go back to ChEMBL document CHEMBL1287738, “Synthesis and biological evaluation of retinoid-chalcones as inhibitors of colon cancer cell growth” (Bioorg Med Chem Lett, 2010).

The subject of the test is HT-29. Nature of the test: Growth inhibition of human HT-29 cell. The format is functional, cell-based. An outline of the steps:
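Human colon carcinoma HT-29 cells (Apc-null, wild-type β-catenin) incubated with varying concentrations of each compound for 3 days at 37°C; growth inhibition measured.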

What is called IC50 is the point on the concentration scale where inhibition reaches its midpoint. A high value points to a need for much substance. For `N#Cc1ccc(/C=C/C(=O)c2ccccc2)cc1`, the midpoint of inhibition, the IC50, lay at 3.7 µM.
